# According to ChEMBL document CHEMBL5058577, “EUbOPEN Chemogenomics Library 2 (Multiplex)” (2022):
# System: HEK-293T
# Test: Multiplex assay against HEK293T
# Type: toxicity, cell-based
# Details: human
# Summary of the method: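 Imaging took place on a CQ1 microscope at 37°C and 5% CO2 once compound had been added to live cells stained at seeding with Hoechst33342, BioTracker Green Microtubule Cytoskeleton Dye, MitoTracker Red and Annexin V Alexa Fluor 680. CellPathfinder machine-learning gating classed cells as Hoechst high-intensity objects or normal cells, classed normal cells as having healthy, pyknosed or fragmented nuclei, and classed pyknosed cells as mitotic or apoptotic. Tubulin, mitochondrial-mass and membrane-permeability phenotypes are per cents of the healthy-nucleus cells.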
# [1] = 12 h, 1 µM, compound concentration 1 uM, replicate 1
# [2] = 12 h, 1 µM, compound concentration 1 uM, replicate 2
# [3] = 12 h, 10 µM, compound concentration 10 uM, replicate 1
# [4] = 12 h, 10 µM, compound concentration 10 uM, replicate 2
# [5] = 24 h, 1 µM, compound concentration 1 uM, replicate 1
# [6] = 24 h, 1 µM, compound concentration 1 uM, replicate 2
# [7] = 24 h, 10 µM, compound concentration 10 uM, replicate 1
# [8] = 24 h, 10 µM, compound concentration 10 uM, replicate 2
# [9] = 48 h, 1 µM, compound concentration 1 uM, replicate 1
# [10] = 48 h, 1 µM, compound concentration 1 uM, replicate 2
# [11] = 48 h, 10 µM, compound concentration 10 uM, replicate 1
# [12] = 48 h, 10 µM, compound concentration 10 uM, replicate 2
smiles,measurement,setting,value
COCCCN1CCC(NC(=O)c2cc(Cl)c(N)c3c2OCC3)CC1 [PRUCALOPRIDE],Population Apoptotic (%),[1],22%
same,Population Fragmented Nuclei (%),[1],10%
same,Population Healthy Nuclei (%),[1],80%
same,Population Hoechst High Intensity Objects (%),[1],8%
same,Population Membrane Permeable-Phenotype (%),[1],0%
same,Population Mitochondria Different-Phenotype (%),[1],36%
same,Population Mitotic Cells (%),[1],77%
same,Population Normal (%),[1],91%
same,Population Pyknosed Nuclei (%),[1],9%
same,Population Tubulin-Different-Phenotype (%),[1],21%
same,Total Cell Count,[1],416
same,Population Apoptotic (%),[2],31%
same,Population Fragmented Nuclei (%),[2],4%
same,Population Healthy Nuclei (%),[2],82%
same,Population Hoechst High Intensity Objects (%),[2],7%
same,Population Mitochondria Different-Phenotype (%),[2],59%
same,Population Mitotic Cells (%),[2],68%
same,Population Normal (%),[2],92%
same,Population Pyknosed Nuclei (%),[2],12%
same,Population Tubulin-Different-Phenotype (%),[2],16%
same,Total Cell Count,[2],397
same,Population Apoptotic (%),[3],37%
same,Population Fragmented Nuclei (%),[3],8%
same,Population Healthy Nuclei (%),[3],74%
same,Population Hoechst High Intensity Objects (%),[3],4%
same,Population Membrane Permeable-Phenotype (%),[3],0%
same,Population Mitochondria Different-Phenotype (%),[3],59%
same,Population Mitotic Cells (%),[3],62%
same,Population Normal (%),[3],95%
same,Population Pyknosed Nuclei (%),[3],17%
same,Population Tubulin-Different-Phenotype (%),[3],43%
same,Total Cell Count,[3],421
same,Population Apoptotic (%),[4],56%
same,Population Fragmented Nuclei (%),[4],10%
same,Population Healthy Nuclei (%),[4],72%
same,Population Hoechst High Intensity Objects (%),[4],10%
same,Population Mitochondria Different-Phenotype (%),[4],75%
same,Population Mitotic Cells (%),[4],43%
same,Population Normal (%),[4],89%
same,Population Tubulin-Different-Phenotype (%),[4],35%
same,Total Cell Count,[4],261
same,Population Apoptotic (%),[5],20%
same,Population Fragmented Nuclei (%),[5],11%
same,Population Healthy Nuclei (%),[5],78%
same,Population Hoechst High Intensity Objects (%),[5],5%
same,Population Membrane Permeable-Phenotype (%),[5],1%
same,Population Mitochondria Different-Phenotype (%),[5],18%
same,Population Mitotic Cells (%),[5],79%
same,Population Normal (%),[5],94%
same,Population Pyknosed Nuclei (%),[5],10%
same,Population Tubulin-Different-Phenotype (%),[5],14%
same,Total Cell Count,[5],590
same,Population Apoptotic (%),[6],28%
same,Population Fragmented Nuclei (%),[6],8%
same,Population Healthy Nuclei (%),[6],84%
same,Population Hoechst High Intensity Objects (%),[6],4%
same,Population Membrane Permeable-Phenotype (%),[6],0%
same,Population Mitochondria Different-Phenotype (%),[6],39%
same,Population Mitotic Cells (%),[6],71%
same,Population Normal (%),[6],95%
same,Population Pyknosed Nuclei (%),[6],6%
same,Population Tubulin-Different-Phenotype (%),[6],10%
same,Total Cell Count,[6],546
same,Population Apoptotic (%),[7],28%
same,Population Fragmented Nuclei (%),[7],8%
same,Population Healthy Nuclei (%),[7],77%
same,Population Hoechst High Intensity Objects (%),[7],4%
same,Population Membrane Permeable-Phenotype (%),[7],0%
same,Population Mitochondria Different-Phenotype (%),[7],48%
same,Population Mitotic Cells (%),[7],71%
same,Population Normal (%),[7],95%
same,Population Pyknosed Nuclei (%),[7],13%
same,Population Tubulin-Different-Phenotype (%),[7],32%
same,Total Cell Count,[7],531
same,Population Apoptotic (%),[8],50%
same,Population Fragmented Nuclei (%),[8],13%
same,Population Healthy Nuclei (%),[8],73%
same,Population Hoechst High Intensity Objects (%),[8],9%
same,Population Mitochondria Different-Phenotype (%),[8],51%
same,Population Mitotic Cells (%),[8],50%
same,Population Normal (%),[8],90%
same,Population Pyknosed Nuclei (%),[8],12%
same,Population Tubulin-Different-Phenotype (%),[8],25%
same,Total Cell Count,[8],341
same,Population Apoptotic (%),[9],24%
same,Population Fragmented Nuclei (%),[9],15%
same,Population Healthy Nuclei (%),[9],76%
same,Population Hoechst High Intensity Objects (%),[9],2%
same,Population Membrane Permeable-Phenotype (%),[9],1%
same,Population Mitochondria Different-Phenotype (%),[9],16%
same,Population Mitotic Cells (%),[9],75%
same,Population Normal (%),[9],97%
same,Population Pyknosed Nuclei (%),[9],7%
same,Population Tubulin-Different-Phenotype (%),[9],11%
same,Total Cell Count,[9],1001
same,Population Apoptotic (%),[10],21%
same,Population Fragmented Nuclei (%),[10],11%
same,Population Healthy Nuclei (%),[10],81%
same,Population Hoechst High Intensity Objects (%),[10],1%
same,Population Membrane Permeable-Phenotype (%),[10],0%
same,Population Mitochondria Different-Phenotype (%),[10],15%
same,Population Mitotic Cells (%),[10],78%
same,Population Normal (%),[10],98%
same,Population Pyknosed Nuclei (%),[10],6%
same,Population Tubulin-Different-Phenotype (%),[10],9%
same,Total Cell Count,[10],832
same,Population Apoptotic (%),[11],20%
same,Population Fragmented Nuclei (%),[11],16%
same,Population Healthy Nuclei (%),[11],77%
same,Population Hoechst High Intensity Objects (%),[11],1%
same,Population Membrane Permeable-Phenotype (%),[11],1%
same,Population Mitochondria Different-Phenotype (%),[11],32%
same,Population Mitotic Cells (%),[11],79%
same,Population Normal (%),[11],98%
same,Population Pyknosed Nuclei (%),[11],6%
same,Population Tubulin-Different-Phenotype (%),[11],16%
same,Total Cell Count,[11],772
same,Population Apoptotic (%),[12],35%
same,Population Healthy Nuclei (%),[12],75%
same,Population Hoechst High Intensity Objects (%),[12],3%
same,Population Membrane Permeable-Phenotype (%),[12],0%
same,Population Mitochondria Different-Phenotype (%),[12],31%
same,Population Mitotic Cells (%),[12],64%
same,Population Normal (%),[12],96%
same,Population Pyknosed Nuclei (%),[12],7%
same,Population Tubulin-Different-Phenotype (%),[12],15%
same,Total Cell Count,[12],528
